IC50 and MIC data for 24 compounds are collected here from ChEMBL document CHEMBL1141302, “Anti-Helicobacter pylori and thrombin inhibitory components from Chinese dragon's blood, Dracaena cochinchinensis” (J Nat Prod, 2007).

The target in one experiment is Prothrombin (Homo sapiens, UniProt P00734). Description: Inhibition of human thrombin.
The next experiment concerns the target Dipeptidyl peptidase 4 (Homo sapiens, UniProt P27487). In words: Inhibition of human recombinant DPP4. Summed up:
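Recombinant human DPP-IV, expressed and purified in-house, at 0.01 nM in 100 mM Hepes pH 7.5 with 10 µM Ala-Pro-AMC substrate and 2% DMSO.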

For a further experiment, the system named is Helicobacter pylori. Description: Antibacterial activity against Helicobacter pylori ATCC 43504 by agar dilution method. Type of experiment: functional. A digest of the protocol:
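Mueller-Hinton agar plates with 7% lysed sheep blood and 2-fold serial dilutions of compound; spots of 5 µL bacterial suspension (10^7 cfu/mL) by multipoint inoculator; 37°C for 3 days, microaerobic (5% O2, 10% CO2, 85% N2, 98% humidity). MIC read as lowest inhibitory concentration; drug-free and DMSO-dilution plates as negative controls.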

The structures appear in SMILES notation. Values after ≈ are worked out from the molar mass of the structure shown.

Chain of Dipeptidyl peptidase 4 (P27487 whole entry): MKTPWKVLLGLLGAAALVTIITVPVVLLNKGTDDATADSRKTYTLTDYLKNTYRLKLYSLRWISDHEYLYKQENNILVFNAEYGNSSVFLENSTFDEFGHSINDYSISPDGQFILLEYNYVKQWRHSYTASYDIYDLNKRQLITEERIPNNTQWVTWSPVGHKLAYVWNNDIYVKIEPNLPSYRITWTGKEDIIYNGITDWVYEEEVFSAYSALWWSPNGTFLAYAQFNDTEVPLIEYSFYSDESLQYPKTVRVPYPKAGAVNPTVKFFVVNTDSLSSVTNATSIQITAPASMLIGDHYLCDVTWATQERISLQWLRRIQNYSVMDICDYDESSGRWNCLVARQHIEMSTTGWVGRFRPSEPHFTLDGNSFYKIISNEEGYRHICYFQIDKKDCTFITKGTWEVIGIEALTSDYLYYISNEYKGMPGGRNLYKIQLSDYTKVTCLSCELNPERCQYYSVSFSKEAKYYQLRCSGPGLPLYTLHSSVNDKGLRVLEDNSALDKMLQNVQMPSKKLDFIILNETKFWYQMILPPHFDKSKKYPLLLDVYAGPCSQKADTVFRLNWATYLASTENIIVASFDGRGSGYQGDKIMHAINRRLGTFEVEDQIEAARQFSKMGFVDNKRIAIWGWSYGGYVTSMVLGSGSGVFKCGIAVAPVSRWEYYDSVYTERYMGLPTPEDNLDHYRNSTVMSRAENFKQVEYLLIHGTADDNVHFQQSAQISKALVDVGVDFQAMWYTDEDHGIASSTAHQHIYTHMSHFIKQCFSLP

Turning to `COc1cc(O)ccc1CCC(c1ccc(O)cc1)c1c(/C=C/c2ccc(O)cc2)cc(O)cc1OC` (stereo not given) [COCHINCHINENENE C], the IC50 is 26.7 µM on Prothrombin and more than 40.2 µM at Dipeptidyl peptidase 4. Besides, the MIC against Helicobacter pylori was 64.3 µM (≈ 32.1 µg/mL).

In the experiment with Helicobacter pylori, `Oc1ccc(/C=C/c2cc(O)cc(O)c2)cc1` [RESVERATROL] returned a minimal inhibitory concentration (MIC) of 281 µM (≈ 64.1 µg/mL).

`COc1ccc(/C=C/c2cc(O)cc(O)c2)cc1` [RESVERATROL 4'-METHYL ETHER] showed an MIC against Helicobacter pylori of 264 µM (≈ 64.1 µg/mL).

In the case of `O=C(CCc1ccc(O)cc1O)c1ccc(O)cc1`, the minimal inhibitory concentration (MIC) in the experiment with Helicobacter pylori was 248 µM (≈ 64.1 µg/mL).

Compound `COc1c(O)ccc2c1OCC(Cc1ccc(O)cc1)C2` (stereo not given) displayed a minimal inhibitory concentration (MIC) in the experiment on Helicobacter pylori of 55.9 µM (≈ 16 µg/mL).

As for `COc1cc(O)cc(OC)c1CCC(=O)c1ccc(O)cc1`, the MIC with Helicobacter pylori was found to be 212 µM (≈ 64.1 µg/mL).

Consider `CC1(C)S[C@@H]2[C@H](NC(=O)[C@H](N)c3ccc(O)cc3)C(=O)N2[C@H]1C(=O)O` [AMOXICILLIN], for which 0.08 µM (≈ 0.0292 µg/mL) was the least that counted as inhibitory against Helicobacter pylori (MIC).

As to `COc1cc(O)ccc1CCC(c1ccc(O)cc1)c1c(O)cc(O)cc1/C=C/c1ccc(O)cc1` (stereo not given) [COCHINCHINENENE D], the IC50 against Prothrombin and at Dipeptidyl peptidase 4 was more than 41.3 µM throughout. Besides, the lowest concentration to inhibit growth in the experiment on Helicobacter pylori (MIC) was 66.1 µM (≈ 32 µg/mL).

Take `COc1cc(O)ccc1C(=O)/C=C/c1ccc(O)cc1`: in the experiment on Helicobacter pylori, the minimum inhibitory concentration (MIC) was found to be 118 µM (≈ 32 µg/mL).

On to `COc1cc(OC)c(C(CCc2ccc(O)cc2OC)c2ccc(O)cc2)cc1CCC(=O)c1ccc(O)cc1` (stereo not given) [COCHINCHINENIN B], for which the IC50 against Prothrombin was 12.3 µM; on Dipeptidyl peptidase 4, more than 36.9 µM. This compound also displayed a minimal inhibitory concentration (MIC) in the experiment on Helicobacter pylori of 29.5 µM (≈ 16 µg/mL).

`COc1ccc(C(CCc2ccc(O)cc2OC)c2c(OC)cc(/C=C/c3ccc(O)cc3)cc2OC)cc1` (stereo not given) [COCHINCHINENENE A]: the half-inhibitory concentration (IC50) against Prothrombin was more than 9.5 µM; on Dipeptidyl peptidase 4, more than 36.9 µM. For the same compound, in the experiment with Helicobacter pylori, the MIC worked out at 60.8 µM (≈ 32 µg/mL).

`COc1ccc([C@@H]2CCc3ccc(O)cc3O2)cc1` registered an MIC in the experiment with Helicobacter pylori of 250 µM (≈ 64.1 µg/mL).

On to `COc1ccc(C(CCc2ccc(O)cc2OC)c2c(O)cc(OC)cc2/C=C/c2ccc(O)cc2)cc1` (stereo not given) [COCHINCHINENENE B], for which the IC50 is 17.8 µM on Prothrombin and more than 39.1 µM on Dipeptidyl peptidase 4. This compound registered an MIC with Helicobacter pylori of 62.5 µM (≈ 32 µg/mL).

`Cc1ncc([N+](=O)[O-])n1CCO` [METRONIDAZOLE]: in the experiment with Helicobacter pylori, the MIC worked out at 748 µM (≈ 128 µg/mL).

As to `COc1cc(O)cc(O)c1CCC(=O)c1ccc(O)cc1`, it took 111 µM (≈ 32 µg/mL) to inhibit growth against Helicobacter pylori (MIC).

`COc1ccc2c(c1C)O[C@@H](c1ccc(O)cc1)CC2` returned an MIC in the experiment with Helicobacter pylori of 59.3 µM (≈ 16 µg/mL).

As to `COc1cc(O)ccc1CCC(c1ccc(O)cc1)c1cc2c(c(C)c1O)O[C@@H](c1ccc(O)cc1)CC2` (stereo not given in full), the half-inhibitory concentration (IC50) against Prothrombin is 21.5 µM; at Dipeptidyl peptidase 4, more than 39.1 µM. Also, inhibition of growth against Helicobacter pylori (MIC) required 62.5 µM (≈ 32 µg/mL).

`COc1ccc(CCC(=O)c2ccc(O)cc2)c(OC)c1`: 224 µM (≈ 64.1 µg/mL) was the least that counted as inhibitory against Helicobacter pylori (MIC).

Turning to `COc1ccc(C(CCc2ccc(O)cc2OC)c2cc(CCC(=O)c3ccc(O)cc3)c(OC)cc2O)cc1` (stereo not given) [COCHINCHINENIN C], the concentration for half-maximal inhibition (IC50) at Prothrombin is more than 9.2 µM; at Dipeptidyl peptidase 4, more than 36.9 µM. The compound also had an MIC against Helicobacter pylori of 29.5 µM (≈ 16 µg/mL).

In the case of `COc1cc(O)c(C(CCc2ccc(O)cc2OC)c2ccc(O)cc2)cc1CCC(=O)c1ccc(O)cc1` (stereo not given), the IC50 on Prothrombin was 26.3 µM; at Dipeptidyl peptidase 4 it was more than 36.9 µM. Also, in the experiment on Helicobacter pylori, inhibition of growth (MIC) required 60.6 µM (≈ 32 µg/mL).

As to `COC1=CC(=O)C=C(OC)C1(O)CCC(=O)c1ccc(O)cc1` [COCHINCHINENONE], it took 201 µM (≈ 64.1 µg/mL) to inhibit growth against Helicobacter pylori (MIC).

`Cc1c(O)ccc2c1O[C@H](c1ccc(O)cc1)CC2` displayed an MIC against Helicobacter pylori of 31.3 µM (≈ 8.02 µg/mL).

The compound `COc1cc(O)ccc1CCC(=O)c1ccc(O)cc1` had an MIC against Helicobacter pylori of 235 µM (≈ 64.1 µg/mL).

For `COc1cc(O)c2c(c1C)O[C@H](c1ccc(O)cc1)CC2`, the minimum inhibitory concentration (MIC) in the experiment on Helicobacter pylori is 55.9 µM (≈ 16 µg/mL).
